According to ChEMBL document CHEMBL3621130, “Identification and characterization of β-sitosterol target proteins” (Bioorg Med Chem Lett, 2015):
Calls of active or inactive are those of the source. The calls are words filed in the database; no cut-off is given here.

Legend:
Type in all cases: cell-based
[1] = biological target: T1, Peroxisomal multifunctional enzyme type 2 (Mus musculus) (UniProt P51660); assay: Binding affinity to 17beta-HSD4 in mouse LPS-treated RAW264.7 cells at 200 nM by Western blot analysis
T1 sequence (whole entry): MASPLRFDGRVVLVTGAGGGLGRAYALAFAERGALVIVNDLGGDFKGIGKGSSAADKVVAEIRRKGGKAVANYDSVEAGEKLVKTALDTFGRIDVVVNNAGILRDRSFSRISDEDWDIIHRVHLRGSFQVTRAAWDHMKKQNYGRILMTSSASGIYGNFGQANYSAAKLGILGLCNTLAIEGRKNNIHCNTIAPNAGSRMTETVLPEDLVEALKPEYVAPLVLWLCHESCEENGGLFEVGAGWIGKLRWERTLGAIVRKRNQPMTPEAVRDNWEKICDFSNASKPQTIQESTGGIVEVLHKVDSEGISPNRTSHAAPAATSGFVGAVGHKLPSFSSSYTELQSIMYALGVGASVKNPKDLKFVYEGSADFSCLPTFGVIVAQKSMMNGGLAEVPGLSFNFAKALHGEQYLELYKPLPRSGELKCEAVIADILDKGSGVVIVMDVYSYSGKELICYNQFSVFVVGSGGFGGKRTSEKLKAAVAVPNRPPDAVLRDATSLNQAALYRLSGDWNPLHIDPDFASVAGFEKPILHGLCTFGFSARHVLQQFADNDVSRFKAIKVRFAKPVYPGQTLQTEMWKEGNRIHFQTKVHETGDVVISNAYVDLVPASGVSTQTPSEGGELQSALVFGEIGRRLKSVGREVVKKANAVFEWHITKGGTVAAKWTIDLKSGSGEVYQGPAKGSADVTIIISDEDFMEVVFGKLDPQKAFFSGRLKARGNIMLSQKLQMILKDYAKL
How it was run: (§1)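 Streptavidin affinity pull-down was run side by side in lysates from LPS-treated and untreated mouse Raw264.7 macrophages. Biotin, biotinylated β-sitosterol or biotinylated cholesterol was used at 200 nM for 17β-HSD4 and 600 nM for E-Syt1. Probe incubation with lysate was 2 h, followed by overnight streptavidin agarose capture.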

[2] = biological target: T2, Peroxisomal multifunctional enzyme type 2 (Homo sapiens) (UniProt P51659); assay: Binding affinity to 17beta-HSD4 in human PC3 cells at 200 nM by affinity chromatography analysis; conditions: PC-3
T2 sequence (whole entry): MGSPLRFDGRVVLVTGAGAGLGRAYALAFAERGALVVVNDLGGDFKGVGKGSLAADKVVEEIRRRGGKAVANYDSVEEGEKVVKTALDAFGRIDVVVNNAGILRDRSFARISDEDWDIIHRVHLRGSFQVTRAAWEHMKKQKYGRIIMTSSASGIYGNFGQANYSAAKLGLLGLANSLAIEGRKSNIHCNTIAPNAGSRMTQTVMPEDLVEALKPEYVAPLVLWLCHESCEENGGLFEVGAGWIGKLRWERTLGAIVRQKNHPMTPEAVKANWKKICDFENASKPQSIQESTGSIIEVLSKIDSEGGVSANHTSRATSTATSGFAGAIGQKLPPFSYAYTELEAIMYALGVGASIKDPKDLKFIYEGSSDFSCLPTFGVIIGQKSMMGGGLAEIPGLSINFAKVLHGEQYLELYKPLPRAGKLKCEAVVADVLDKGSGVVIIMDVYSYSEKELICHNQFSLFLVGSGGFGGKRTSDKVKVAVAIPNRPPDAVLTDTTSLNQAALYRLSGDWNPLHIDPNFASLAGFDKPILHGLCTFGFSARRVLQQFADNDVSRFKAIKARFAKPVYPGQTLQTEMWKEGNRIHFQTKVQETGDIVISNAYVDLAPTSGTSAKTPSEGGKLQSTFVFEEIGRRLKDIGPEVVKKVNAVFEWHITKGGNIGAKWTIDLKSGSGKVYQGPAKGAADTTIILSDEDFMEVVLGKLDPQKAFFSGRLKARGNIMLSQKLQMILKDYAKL

[3] = biological target: T2, Peroxisomal multifunctional enzyme type 2 (Homo sapiens); assay: Binding affinity to 17beta-HSD4 in human DU145 cells at 200 nM by affinity chromatography analysis; conditions: DU-145
[4] = biological target: T1, Peroxisomal multifunctional enzyme type 2 (Mus musculus); assay: Binding affinity to 17beta-HSD4 in mouse RAW264.7 cells at 200 nM by Western blot analysis; how it was run: as §1
[5] = biological target: T3, 3-oxo-5-alpha-steroid 4-dehydrogenase 1 (Homo sapiens) (UniProt P18405); assay: Binding affinity to S5A1 in human PC3 cells at 200 to 600 nM by affinity chromatography analysis; conditions: PC-3
T3 sequence (whole entry): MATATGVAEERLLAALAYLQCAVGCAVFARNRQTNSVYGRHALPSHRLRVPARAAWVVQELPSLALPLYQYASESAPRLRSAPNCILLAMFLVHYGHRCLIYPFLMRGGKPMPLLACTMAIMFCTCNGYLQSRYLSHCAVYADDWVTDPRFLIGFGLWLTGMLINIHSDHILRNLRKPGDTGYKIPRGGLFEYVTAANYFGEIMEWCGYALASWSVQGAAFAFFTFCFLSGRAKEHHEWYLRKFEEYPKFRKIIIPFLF

[6] = biological target: T3, 3-oxo-5-alpha-steroid 4-dehydrogenase 1 (Homo sapiens); assay: Binding affinity to S5A1 in human DU145 cells at 200 to 600 nM by affinity chromatography analysis; conditions: DU-145
[7] = biological target: T1, Peroxisomal multifunctional enzyme type 2 (Mus musculus); assay: Binding affinity to 17beta-HSD4 in mouse LPS-treated RAW264.7 cells at 200 nM after 2 hrs by MALDI mass spectrometry analysis
[8] = biological target: T4, Extended synaptotagmin-1 (Mus musculus) (UniProt Q3U7R1); assay: Binding affinity to E-Syt1 in mouse LPS-treated RAW264.7 cells at 600 nM after 2 hrs by MALDI mass spectrometry analysis
T4 sequence (whole entry): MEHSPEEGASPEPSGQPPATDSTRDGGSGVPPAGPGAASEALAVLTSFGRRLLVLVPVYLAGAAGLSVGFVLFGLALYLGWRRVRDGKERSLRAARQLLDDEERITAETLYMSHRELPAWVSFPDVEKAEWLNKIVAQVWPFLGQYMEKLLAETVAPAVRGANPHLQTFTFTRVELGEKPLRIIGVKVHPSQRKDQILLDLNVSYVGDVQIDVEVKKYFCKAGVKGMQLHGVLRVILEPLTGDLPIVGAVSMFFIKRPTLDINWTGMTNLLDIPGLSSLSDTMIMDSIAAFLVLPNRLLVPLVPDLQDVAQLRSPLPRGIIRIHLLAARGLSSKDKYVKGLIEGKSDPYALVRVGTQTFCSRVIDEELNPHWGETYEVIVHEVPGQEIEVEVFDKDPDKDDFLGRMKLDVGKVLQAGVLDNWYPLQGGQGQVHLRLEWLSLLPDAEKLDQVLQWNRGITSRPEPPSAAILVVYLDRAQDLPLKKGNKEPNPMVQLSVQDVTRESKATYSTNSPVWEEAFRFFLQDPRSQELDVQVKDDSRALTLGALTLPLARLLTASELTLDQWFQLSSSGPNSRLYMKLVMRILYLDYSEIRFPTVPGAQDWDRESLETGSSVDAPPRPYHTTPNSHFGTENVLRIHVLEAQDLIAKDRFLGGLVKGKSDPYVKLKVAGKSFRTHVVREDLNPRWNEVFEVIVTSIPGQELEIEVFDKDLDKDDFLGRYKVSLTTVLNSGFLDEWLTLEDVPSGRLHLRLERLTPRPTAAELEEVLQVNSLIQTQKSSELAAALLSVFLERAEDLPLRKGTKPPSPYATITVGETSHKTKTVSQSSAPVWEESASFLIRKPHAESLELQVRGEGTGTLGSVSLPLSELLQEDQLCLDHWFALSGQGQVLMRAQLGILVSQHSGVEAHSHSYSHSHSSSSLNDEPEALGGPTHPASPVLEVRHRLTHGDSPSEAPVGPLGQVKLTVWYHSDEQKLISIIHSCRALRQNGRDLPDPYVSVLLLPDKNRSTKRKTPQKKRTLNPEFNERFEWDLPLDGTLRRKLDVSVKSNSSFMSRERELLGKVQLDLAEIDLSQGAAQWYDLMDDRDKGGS

[9] = biological target: T4, Extended synaptotagmin-1 (Mus musculus); assay: Binding affinity to E-Syt1 in mouse LPS-treated RAW264.7 cells at 600 nM by Western blot analysis; how it was run: as §1
[10] = biological target: T5, Extended synaptotagmin-1 (Homo sapiens) (UniProt Q9BSJ8); assay: Binding affinity to E-Syt1 in human PC3 cells at 600 nM by affinity chromatography analysis; conditions: PC-3
T5 sequence (whole entry): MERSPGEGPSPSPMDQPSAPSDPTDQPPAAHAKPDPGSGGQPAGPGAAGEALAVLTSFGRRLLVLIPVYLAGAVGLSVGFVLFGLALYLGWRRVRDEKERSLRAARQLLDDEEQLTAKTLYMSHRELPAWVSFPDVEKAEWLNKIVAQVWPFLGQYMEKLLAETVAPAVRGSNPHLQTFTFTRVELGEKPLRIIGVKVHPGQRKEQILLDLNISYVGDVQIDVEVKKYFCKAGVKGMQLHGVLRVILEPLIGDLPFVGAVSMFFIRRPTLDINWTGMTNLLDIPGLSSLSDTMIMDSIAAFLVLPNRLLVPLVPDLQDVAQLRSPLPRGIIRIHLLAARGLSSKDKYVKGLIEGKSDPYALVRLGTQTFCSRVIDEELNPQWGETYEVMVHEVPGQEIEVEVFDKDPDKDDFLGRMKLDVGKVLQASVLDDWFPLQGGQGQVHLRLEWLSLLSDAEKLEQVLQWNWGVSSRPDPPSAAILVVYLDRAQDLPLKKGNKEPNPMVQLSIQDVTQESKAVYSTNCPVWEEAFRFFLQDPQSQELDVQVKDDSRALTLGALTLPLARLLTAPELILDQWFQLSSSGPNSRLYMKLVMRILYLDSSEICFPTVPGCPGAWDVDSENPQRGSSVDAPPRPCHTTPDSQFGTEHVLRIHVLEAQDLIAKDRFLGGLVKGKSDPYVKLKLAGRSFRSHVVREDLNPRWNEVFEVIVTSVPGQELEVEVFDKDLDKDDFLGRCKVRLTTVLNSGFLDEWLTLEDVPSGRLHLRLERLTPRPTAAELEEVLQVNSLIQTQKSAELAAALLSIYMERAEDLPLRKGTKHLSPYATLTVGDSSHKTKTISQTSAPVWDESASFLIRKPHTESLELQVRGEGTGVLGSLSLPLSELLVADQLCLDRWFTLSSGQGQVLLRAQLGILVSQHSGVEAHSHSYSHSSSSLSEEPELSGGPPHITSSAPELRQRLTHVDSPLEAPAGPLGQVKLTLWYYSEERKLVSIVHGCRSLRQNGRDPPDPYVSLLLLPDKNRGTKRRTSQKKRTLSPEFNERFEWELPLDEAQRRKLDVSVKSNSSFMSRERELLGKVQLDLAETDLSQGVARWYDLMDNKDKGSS

[11] = biological target: T5, Extended synaptotagmin-1 (Homo sapiens); assay: Binding affinity to E-Syt1 in human DU145 cells at 600 nM by affinity chromatography analysis; conditions: DU-145
[12] = biological target: T4, Extended synaptotagmin-1 (Mus musculus); assay: Binding affinity to E-Syt1 in mouse RAW264.7 cells at 600 nM by Western blot analysis; how it was run: as §1
[13] = biological target: T4, Extended synaptotagmin-1 (Mus musculus); assay: Binding affinity to E-Syt1 in mouse RAW264.7 cells at 600 nM after 2 hrs by MALDI mass spectrometry analysis; how it was run: as §1
[14] = biological target: T1, Peroxisomal multifunctional enzyme type 2 (Mus musculus); assay: Binding affinity to 17beta-HSD4 in mouse RAW264.7 cells at 200 nM after 2 hrs by MALDI mass spectrometry analysis; how it was run: as §1

Activity [1]	Activity [2]	Activity [3]	Activity [4]	Activity [5]	Activity [6]	Activity [7]	Activity [8]	Activity [9]	Activity [10]	Activity [11]	Activity [12]	Activity [13]	Activity [14]	SMILES
Active	Active	Active	Active	inactive	inactive	–	–	–	–	–	–	–	–	CC(C)CCC[C@@H](C)[C@H]1CC[C@H]2[C@@H]3CC=C4C[C@@H](OCc5cn(CCOCCOCCOCCNC(=O)CCCC[C@@H]6SC[C@@H]7NC(=O)N[C@@H]76)nn5)CC[C@]4(C)[C@H]3CC[C@]12C
Active	Active	Active	Active	inactive	inactive	Active	Active	Active	Active	Active	Active	Active	Active	CC[C@H](CC[C@@H](C)[C@H]1CC[C@H]2[C@@H]3CC=C4C[C@@H](OCc5cn(CCOCCOCCOCCNC(=O)CCCC[C@@H]6SC[C@@H]7NC(=O)N[C@@H]76)nn5)CC[C@]4(C)[C@H]3CC[C@]12C)C(C)C
